Assay outcomes (PubChem BioAssay)
Hits are enriched below; roughly 3.7% of the tested compounds scored in any of these assays.
E-selectin induc: induces E-selectin expression in human endothelial cells | P16581 | HUVEC E-selectin immunofluorescence imaging; normalized: neutral wells 0, TNF-alpha wells 100 | activation, % at 7.58 µM | 260,000 tested, 0.37% active | AID 686992;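 active means mean E-selectin-positive cell signal at least 10% of the positive control, reached in at least 60% of replicates, without over 20% cell loss; inconclusive means no rule given, readout overlaps actives, possibly toxicity-flagged; inactive means the rest, including those meeting only one limit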
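Assay system: HUVEC, human umbilical vein endothelial cells / Amount: 3,000 HUVEC/well / Controls: TNF-alpha positive control, DMSO neutral control / Compound dosing: single concentration / Medium: EGM-2 over gelatin coat / Evaluation: percent E-selectin-positive cells / Signal: immunofluorescence imaging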
F508del corr: CFTR F508del correction in bronchial cells; CFBE cells, YFP halide quenching; stimulated with forskolin plus potentiator P3; % fluorescence drop versus neutral controls; 350,000 tested, 0.36% active; activity (quench increase), % at 7.58 µM;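 active means mean added fluorescence quench of at least 8% versus neutral control, with both replicates also reaching 8%; inconclusive means only one of the mean or replicate conditions met; inactive means mean below 8% and not both replicates reaching 8%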;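 further: cells transiently co-express mutant CFTR-F508del with the halide-sensitive YFP; corrector assay measuring rescue of mutant channel to the surface after 24 h compound exposure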
FGF22 binding: binders of recombinant human FGF22 by thermal shift. AID 651658. Q9HCT0. 340,000 tested, 1.5% active. SYPRO orange fluorescence; percent of sucrose octasulfate shift, DMSO zero. activity (Tm shift, normalised), % at 9.99 µM;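 active means mean Tm shift, scaled 0 neutral to 100 positive control, at about 1.3% or above, every replicate too, limit read from the data; inconclusive means no clear call, values can overlap the other calls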
ERAP1 inh: inhibitors of human ERAP1 aminopeptidase. inhibition, % at 10.7 µM. Q9NZ08. recombinant ERAP1, Leu-AMC fluorescence, 60 min. AID 652197. 340,000 tested, 0.15% active;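 active means mean replicate inhibition of at least 30%, or all replicates individually reaching that 30% level; inactive means mean below 30% and not every replicate reaching it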;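 further: 0% = neutral control wells and 100% = L-leucinethiol positive control wells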
Target sequence (Q9NZ08 whole entry, looked up): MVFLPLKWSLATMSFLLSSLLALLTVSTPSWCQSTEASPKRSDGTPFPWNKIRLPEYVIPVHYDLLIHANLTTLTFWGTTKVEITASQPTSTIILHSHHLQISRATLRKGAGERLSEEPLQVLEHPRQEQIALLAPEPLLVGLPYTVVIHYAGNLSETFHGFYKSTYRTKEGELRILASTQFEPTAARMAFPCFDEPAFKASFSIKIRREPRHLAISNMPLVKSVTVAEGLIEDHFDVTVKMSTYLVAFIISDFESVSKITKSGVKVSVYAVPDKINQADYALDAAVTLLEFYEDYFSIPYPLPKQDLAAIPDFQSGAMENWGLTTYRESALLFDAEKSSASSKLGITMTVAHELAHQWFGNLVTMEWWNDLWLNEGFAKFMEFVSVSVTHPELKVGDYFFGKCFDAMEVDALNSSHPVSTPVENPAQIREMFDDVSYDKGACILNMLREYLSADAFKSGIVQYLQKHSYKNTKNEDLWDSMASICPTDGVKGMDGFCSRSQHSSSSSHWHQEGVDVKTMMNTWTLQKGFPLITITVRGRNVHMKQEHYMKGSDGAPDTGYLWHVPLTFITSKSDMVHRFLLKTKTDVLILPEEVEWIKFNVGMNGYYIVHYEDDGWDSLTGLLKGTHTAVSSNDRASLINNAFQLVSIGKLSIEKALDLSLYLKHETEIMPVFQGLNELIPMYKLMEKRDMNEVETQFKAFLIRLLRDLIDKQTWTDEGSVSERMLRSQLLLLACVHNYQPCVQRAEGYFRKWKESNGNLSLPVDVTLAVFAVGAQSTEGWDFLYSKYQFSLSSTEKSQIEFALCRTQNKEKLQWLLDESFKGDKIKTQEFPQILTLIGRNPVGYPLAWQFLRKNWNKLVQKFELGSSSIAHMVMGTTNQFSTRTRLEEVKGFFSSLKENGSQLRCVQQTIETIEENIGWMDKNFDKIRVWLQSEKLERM
DENV2 CPE rescue: DENV2-induced cell death inhibition; DENV2-infected cells, cytopathic effect rescue, plate reader; CPE inhibition, % at 9.99 µM; 350,000 tested, 1.7% active; in the data active means CPE inhibition above about 20%, passing the limit was not always enough; inconclusive means no clear call, values can overlap the other calls; tested in BHK-21 cells;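 further: 0% = median of neutral control wells and 100% = median of positive control wells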
Numbers without * were called inactive; ? = inconclusive; / = no result shown; ! = a repeat was not active.

SMILES	E-selectin induc	F508del corr	FGF22 binding	ERAP1 inh	DENV2 CPE rescue
C[C@H]1CN([C@@H](C)CO)C(=O)Cc2cc(NS(C)(=O)=O)ccc2O[C@H]1CN(C)S(=O)(=O)c1ccc(F)cc1	-15.9	-5.3	-0.3	5.3	22.7*
C[C@H](CO)N1C[C@H](C)[C@@H](CN(C)C(=O)NC2CCCCC2)Oc2ccc(NC(=O)CCCCCC(=O)Nc3ccccc3N)cc2C1=O	0.2	-1.1	-0.1	/	/
Cc1cccn2c(=O)c(C=O)c(N3CCN(C)CC3)nc12	/	1.0	-0.1	3.6	-1.2
COCC(=O)Nc1ccc2c(c1)[C@@H]1C[C@@H](CC(=O)NCc3ccc(Cl)cc3)O[C@@H](CO)[C@@H]1O2	-0.5	-1.2	-0.1	/	-3.8
CO[C@H]1CN(C)C(=O)c2cc(NC(C)=O)ccc2OC[C@@H](C)N(C(=O)CN(C)C)C[C@H]1C	-0.1	/	-0.2	-2.8	2.7
CCCNC(=O)Nc1ccc2c(c1)C(=O)N(C)C[C@H](OC)[C@H](C)CN(C)[C@H](C)CO2	-0.2	-1.7	0.1	3.2	38.3*
CSCCC(NC(=O)c1ccc(C(C)(C)C)cc1)C(=O)O (configuration not stated)	/	-2.2	44.2*	0.7	2.7
CC(=O)OCC(=O)NCCCOc1cccc(CN2CCCCC2)c1	0.0	8.3*	-0.1	-3.4	?
CO[C@H]1CC[C@H]2CCN(C)C(=O)[C@H](C)[C@@H](OC)CN(C)C(=O)c3cc(C#N)ccc3OC[C@H]1O2	0.0	0.3	0.5	2.7	11.8
NC1=NC(=O)C(=Cc2ccccc2)S1	0.0	0.8	-0.1	-0.2	30.0*
CC(=O)N1CCN(Cc2nc(-c3cccc(Cl)c3)no2)CC1	1.0	-0.2	43.1*	5.2	1.1
O=C(O)Cn1c2ccccc2c2ccccc21	0.1	1.2	42.3	0.0	-3.4
Cc1noc(C)c1NC(=O)N(C)C[C@H]1Oc2c(NC(=O)Nc3ccc4c(c3)OCO4)cccc2C(=O)N([C@H](C)CO)C[C@H]1C	-0.2	0.3	-0.5	-1.3	23.8*
COc1ccc(CN(C)C[C@H]2OCCCC[C@@H](C)Oc3ccc(NC(=O)Cc4ccccc4)cc3C(=O)N([C@@H](C)CO)C[C@@H]2C)cc1	-0.3	-2.3	0.1	/	?
Cc1ccc(-c2ccc([C@H]3[C@@H](CO)N4CCCCN(C)C[C@H]34)cc2)cc1	-0.7	-2.2	-0.5	2.4	27.0*
Cc1ccc(NC(=O)CCC(=O)NNC(=O)C(C)(C)C)c(C)c1	0.1	-2.2	0.0	/	-2.0
Cc1ccc(S(=O)(=O)N[C@H]2CC[C@@H](CCNC(=O)C3CCOCC3)O[C@H]2CO)cc1	0.1	-0.9	1.0	6.0	22.1*
CN1CCCCN2[C@H](C1)[C@H](c1ccc(-c3ccc(F)cc3)cc1)[C@@H]2CO	-0.1	2.5	0.9	-0.6	?
COc1ccc(NC(=O)C[C@H]2CC[C@H]3[C@@H](COc4ccc(NC(=O)C5CC5)cc4C(=O)N3C)O2)cc1	0.1	-1.3	0.0	/	-3.9
COc1ccccc1NC(=O)N[C@H]1C=C[C@H](CC(=O)N2CCC(Cc3ccccc3)CC2)O[C@H]1CO	-0.5	2.1	-0.1	-2.5	-4.8
CC(=O)c1ccc(OCc2cc(C(=O)NCCN3CCCC(O)C3)no2)cc1 (configuration not stated)	8.2	1.0	0.0	4.4	-2.6
Cc1ccc(C)c(NS(=O)(=O)c2ccc(NC(=O)CSc3ccc(Cl)cc3)cc2)c1	/	/	0.2	2.5	4.2
O=C(NCCc1ccccc1)C1C(=O)Nc2ccccc2C(=O)N1C1CCCCC1 (configuration not stated)	207.3*	-0.7	-0.3	/	-11.9
CC1(C)OC(=O)C2=C(CC(CCc3ccccc3)OC2CCc2ccccc2)O1 (configuration not stated)	0.2	-2.5	0.2	-3.8	3.8
Cc1ccnc2nc(C(=O)OCC(=O)NCc3cccc(Cl)c3)nn12	-0.7	3.5	0.2	5.8	9.2
SMILES	E-selectin induc	F508del corr	FGF22 binding	ERAP1 inh	DENV2 CPE rescue
O=C(C(Cc1ccccc1)n1cccc1)N1CCCCC1 (configuration not stated)	0.4	10.2*	-0.1	1.0	-5.0
COc1ccc(C(=O)Nc2cccnc2Cl)cc1OC	/	4.3	0.1	1.8	5.4
O=C(Oc1ccccc1C(=O)Oc1ccccc1)c1cccnc1	-0.8	-0.9	42.9*	6.7	5.0
CC[C@@]1(C(=O)OC)N[C@H](CN(C)C(C)=O)[C@@H]2C(=O)N(Cc3ccccc3)C(=O)[C@@H]21	0.0	-2.6	43.7*	0.3	-1.8
O=C(O)CSc1ccn(Cc2ccccc2)c1	-0.1	-0.2	0.1	-1.5	50.7*
COc1ccc(-c2oc(=O)c3cc(OC)c(OC)cc3c2C#CCCO)cc1	7.0	1.8	0.0	3.6	-7.0
CCCc1cn(CC[C@@H]2CC[C@@H](NC(=O)CCN3CCCCC3)[C@@H](CO)O2)nn1	0.1	6.0	0.1	2.1	5.2
O=C(C[C@H]1C[C@H]2c3cc(NC(=O)NC4CCCCC4)ccc3O[C@H]2[C@H](CO)O1)NCC(F)(F)F	0.6	-1.3	-0.1	-0.4	48.7*
O=C(O)COc1ccccc1/C=N/NC(=O)c1cc(-c2ccccc2)nc2ccccc12	/	3.2	0.0	-76.9	-5.2
COc1ccc(NC(=O)N(C)C[C@@H]2Oc3ccc(NC(=O)Nc4ccc(F)cc4)cc3CC(=O)N([C@@H](C)CO)C[C@H]2C)cc1	0.2	-2.5	-0.3	1.9	13.3
COc1ccc(NC(=O)N(C)C[C@H]2OCCCC[C@H](C)Oc3ccc(NS(=O)(=O)c4ccc(Cl)cc4)cc3C(=O)N([C@@H](C)CO)C[C@@H]2C)cc1	3.0	0.6	-0.2	-2.7	?
C[C@@H]1CCCCO[C@@H](CN(C)S(=O)(=O)c2ccc(F)cc2)[C@H](C)CN([C@H](C)CO)C(=O)c2cc(NC(=O)C3CCCCC3)ccc2O1	0.1	1.9	/	1.8	?
CO[C@@H]1CN(C)C(=O)c2cc(NS(C)(=O)=O)ccc2OC[C@H](C)N(C(=O)CN(C)C)C[C@@H]1C	0.4	-1.0	0.0	-2.8	76.0*
O=C(O)CN1CCNCCN(CC(=O)O)CCNCC1	-0.2	-1.5	42.9*	5.7	19.8
CCCN(C)C[C@@H]1Oc2cc(C#Cc3cccnc3)ccc2S(=O)(=O)N([C@@H](C)CO)C[C@H]1C	0.0	2.2	-0.8	-3.6	-2.1
C[C@H](CO)N1C[C@H](C)[C@@H](CN(C)CC2CC2)Oc2c(NC(=O)C3CCOCC3)cccc2C1=O	0.1	-0.5	-0.2	2.2	5.8
NC(=O)c1nsc(C(=O)N(c2ccccc2)C(C(=O)NC2CCCC2)c2ccc3ncccc3c2)c1N (configuration not stated)	2.0	-1.9	0.0	2.0	39.1*
Cc1ccc(C(=O)NC(=S)NNC(=O)c2ccccc2O)cc1	0.0	9.7*	-0.1	3.9	-5.1
CN(C)C(=O)c1cccc(-c2ccc3c(c2)[C@@H]2[C@@H](CCN2C(=O)c2ccc4c(c2)OCO4)[C@H](CO)N3)c1	0.3	3.2	-0.1	/	-6.4
